pEC50: −log10 of the molar value.
Assays:
[1] = target: T1, Nuclear factor erythroid 2-related factor 2 (Mus musculus) (UniProt Q60795); test: Activation of Nrf2 in mouse BV-2 cells assessed as increase in HO1 mRNA expression at 1 uM after 6 hrs by RT-qPCR analysis relative to control; assay type: cell-based; details: filed as activator
T1 sequence (whole entry): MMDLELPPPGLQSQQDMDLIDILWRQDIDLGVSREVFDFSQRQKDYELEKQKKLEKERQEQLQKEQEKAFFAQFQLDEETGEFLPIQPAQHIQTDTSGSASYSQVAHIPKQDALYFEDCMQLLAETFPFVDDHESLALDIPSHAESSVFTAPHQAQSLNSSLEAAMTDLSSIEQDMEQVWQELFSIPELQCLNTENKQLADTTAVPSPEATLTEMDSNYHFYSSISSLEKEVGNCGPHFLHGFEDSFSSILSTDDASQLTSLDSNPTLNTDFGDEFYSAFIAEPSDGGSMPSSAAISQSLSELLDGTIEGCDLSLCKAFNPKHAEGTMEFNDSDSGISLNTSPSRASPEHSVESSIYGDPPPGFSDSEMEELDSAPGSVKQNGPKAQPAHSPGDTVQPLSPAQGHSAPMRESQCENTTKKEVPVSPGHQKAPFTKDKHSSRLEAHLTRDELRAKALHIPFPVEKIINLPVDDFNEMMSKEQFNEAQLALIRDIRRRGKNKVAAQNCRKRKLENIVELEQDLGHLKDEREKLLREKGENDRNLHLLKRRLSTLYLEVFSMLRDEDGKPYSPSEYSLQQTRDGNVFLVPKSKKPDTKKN
Procedure, shortened: (§1)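 BV-2 cells exposed to a range of concentrations for 6 h. Ho1, Gclc, Gclm and Sod1 mRNA quantified by RT-qPCR and expressed relative to vehicle-treated control. Mean ± SEM, n = 3; Student's t-test.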

[2] = target: T2, Nuclear factor erythroid 2-related factor 2 (Homo sapiens, UniProt Q16236); test: Activation of Nrf2 (unknown origin) expressed in human U2OS cells co-expressing Keap1 assessed as increase in Nrf2 nuclear translocation incubated for 6 hrs under dark condition by pathhunter assay; assay type: cell-based
T2 sequence (Q16236 whole entry): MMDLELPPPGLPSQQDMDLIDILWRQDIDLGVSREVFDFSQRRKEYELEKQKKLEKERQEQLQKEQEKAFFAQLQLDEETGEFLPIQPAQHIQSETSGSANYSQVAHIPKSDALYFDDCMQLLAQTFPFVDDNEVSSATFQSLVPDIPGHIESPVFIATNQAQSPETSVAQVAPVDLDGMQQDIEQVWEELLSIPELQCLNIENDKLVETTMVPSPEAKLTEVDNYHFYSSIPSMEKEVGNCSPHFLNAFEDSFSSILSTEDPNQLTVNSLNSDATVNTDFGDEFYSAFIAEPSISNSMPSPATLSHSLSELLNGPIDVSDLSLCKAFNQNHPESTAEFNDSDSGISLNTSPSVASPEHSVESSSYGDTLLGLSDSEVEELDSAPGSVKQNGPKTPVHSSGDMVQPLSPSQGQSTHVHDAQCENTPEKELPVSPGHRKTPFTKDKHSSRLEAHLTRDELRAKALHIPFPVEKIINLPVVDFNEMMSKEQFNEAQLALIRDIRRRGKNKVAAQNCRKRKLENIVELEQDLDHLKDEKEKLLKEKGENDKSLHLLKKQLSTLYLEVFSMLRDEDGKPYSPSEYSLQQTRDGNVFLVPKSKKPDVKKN

[3] = target: CYP2C19 (Homo sapiens, UniProt P33261); test: Inhibition of CYP2C19 (unknown origin) assessed as residual activity; assay type: ADME
Chain of CYP2C19 (P33261 whole entry): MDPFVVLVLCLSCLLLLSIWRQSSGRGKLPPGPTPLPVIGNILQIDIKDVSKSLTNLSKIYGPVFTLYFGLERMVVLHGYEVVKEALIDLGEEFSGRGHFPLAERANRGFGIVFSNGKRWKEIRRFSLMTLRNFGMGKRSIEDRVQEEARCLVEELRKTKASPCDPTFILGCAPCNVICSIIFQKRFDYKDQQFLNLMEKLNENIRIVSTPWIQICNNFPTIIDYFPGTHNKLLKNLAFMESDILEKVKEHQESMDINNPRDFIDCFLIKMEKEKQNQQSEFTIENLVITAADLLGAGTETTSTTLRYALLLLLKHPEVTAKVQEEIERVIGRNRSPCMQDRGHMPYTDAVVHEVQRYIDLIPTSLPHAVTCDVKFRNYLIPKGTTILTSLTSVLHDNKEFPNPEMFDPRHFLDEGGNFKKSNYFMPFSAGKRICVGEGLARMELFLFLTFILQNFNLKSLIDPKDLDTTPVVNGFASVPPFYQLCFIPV

[4] = target: T3, CYP1A2 (Homo sapiens, UniProt P05177); test: Inhibition of CYP1A2 (unknown origin) assessed as residual activity; assay type: ADME
T3 sequence (P05177 whole entry): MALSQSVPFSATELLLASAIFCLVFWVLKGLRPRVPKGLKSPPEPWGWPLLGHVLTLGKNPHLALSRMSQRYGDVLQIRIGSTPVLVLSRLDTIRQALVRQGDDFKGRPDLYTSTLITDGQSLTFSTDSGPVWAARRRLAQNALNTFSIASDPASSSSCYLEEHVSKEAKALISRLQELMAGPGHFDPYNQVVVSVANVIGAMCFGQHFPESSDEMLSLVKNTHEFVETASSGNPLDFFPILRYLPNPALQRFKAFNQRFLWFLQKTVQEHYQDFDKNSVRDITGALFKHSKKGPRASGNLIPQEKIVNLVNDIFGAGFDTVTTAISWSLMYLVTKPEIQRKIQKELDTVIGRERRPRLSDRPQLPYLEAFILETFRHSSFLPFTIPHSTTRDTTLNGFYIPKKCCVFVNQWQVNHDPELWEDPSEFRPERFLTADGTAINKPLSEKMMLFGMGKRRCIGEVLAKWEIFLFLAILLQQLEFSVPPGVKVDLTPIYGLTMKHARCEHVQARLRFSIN

[5] = Cytotoxicity against mouse BV-2 cells assessed cell viability at 3 uM measured after 6 hrs by Ez-cytox reagent based assay relative to control; details: read-out: Activity
Procedure, shortened: (§2)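 BV-2 cells (1.0 × 10⁴/well) grown 24 h at 37 °C, 5% CO2, then treated 6 h at […]. Viability expressed as percent of control.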

[6] = target: T1, Nuclear factor erythroid 2-related factor 2 (Mus musculus); test: Activation of Nrf2 in mouse BV-2 cells assessed as increase in GCLC expression at 10 uM after 6 hrs by Western blot analysis relative to control; assay type: cell-based; details: filed as activator
Procedure, shortened: (§3)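 BV-2 microglia grown in RPMI-1640 with 10% FBS, penicillin-streptomycin and 2 mM L-glutamine at 37 °C, 5% CO2. Cells exposed to a range of concentrations for 6 h, then HO-1, GCLC, GCLM and SOD1 protein measured by Western blot. Band intensity normalized to β-actin and given as fold of vehicle control. Mean ± SEM, n = 3, three separate experiments.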

[7] = target: T1, Nuclear factor erythroid 2-related factor 2 (Mus musculus); test: Activation of Nrf2 in mouse BV-2 cells assessed as increase in GCLM expression after 6 hrs by Western blot analysis; assay type: cell-based; details: filed as activator, dose 0.02-10 µM; procedure, shortened: as §3
[8] = target: T1, Nuclear factor erythroid 2-related factor 2 (Mus musculus); test: Activation of Nrf2 in mouse BV-2 cells assessed as increase in SOD1 expression after 6 hrs by Western blot analysis; assay type: cell-based; details: filed as activator, dose 0.02-10 µM; procedure, shortened: as §3
[9] = test system: BV-2; test: Antiinflammatory activity in mouse BV-2 cells assessed as inhibition of LPS-induced IL6 production preincubated for 6 hrs followed by LPS stimulation and measured after 24 hrs by ELISA; assay type: functional, cell-based; details: dose 0.02-2 µM, time 30.0 hrs
Procedure, shortened: (§4)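 BV-2 cells seeded in 12-well plates and pretreated 6 h with compound at […]. LPS then added for 24 h. TNF-α and IL-6 released into the medium quantified by ELISA. Mean ± SEM, n = 3, three separate experiments.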

[10] = test system: BV-2; test: Antiinflammatory activity in mouse BV-2 cells assessed as inhibition of LPS-induced TNFalpha production preincubated for 6 hrs followed by LPS stimulation and measured after 24 hrs by ELISA; assay type: functional, cell-based; details: dose 0.02-2 µM, time 30.0 hrs; procedure, shortened: as §4
[11] = target: T1, Nuclear factor erythroid 2-related factor 2 (Mus musculus); test: Activation of Nrf2 in mouse BV-2 cells assessed as increase in Sod1 mRNA expression at 1 uM after 6 hrs by RT-qPCR analysis relative to control; assay type: cell-based; details: filed as activator; procedure, shortened: as §1
[12] = Cytotoxicity against mouse BV-2 cells assessed cell viability at 0.3 uM measured after 6 hrs by Ez-cytox reagent based assay relative to control; details: read-out: Activity; procedure, shortened: as §2

fold change (FC) [1]: 6 | pEC50 [2]: 7.59 | activity [3]: 27.8% | activity [4]: 88.4% | fold change (FC) [6]: 8.5 | Activity [7]: Dose-dependent effect | Activity [8]: Dose-dependent effect | fold change (FC) [11]: 2.5
SMILES: O=S(=O)(/C=C/c1ncccc1Cl)c1ccccc1Cl
viability at 6 h, 3 µM [5]: 92.4% | inhibition [9]: Dose-dependent effect | inhibition [10]: Dose-dependent effect | viability at 6 h, 0.3 µM [12]: 100%

From ChEMBL document CHEMBL4706647, “Development and optimization of halogenated vinyl sulfones as Nrf2 activators for the treatment of Parkinson's disease” (Eur J Med Chem, 2021)
